Experimental data taken from ChEMBL document CHEMBL1811902, “Thermodynamic and biological evaluation of a thrombin binding aptamer modified with several unlocked nucleic acid (UNA) monomers and a 2'-C-piperazino-UNA monomer” (Bioorg Med Chem, 2011).
pKd: −log10 of the molar value.

Tests used:
[1] = Thermodynamic stability in pH 7.0 buffer containing 100 mM Kcl, 10 mM sodium cacodylate; format: physicochemical
Outline: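 UV melting at 295 nm over 5–95 °C at 0.2 °C/min. Samples annealed 5 min at 80 °C, then slowly cooled. Nine strand concentrations spanning 10^-5–10^-6 M, set from absorbance above 80 °C. Heating and cooling profiles recorded. Thermodynamic parameters from non-linear fitting of melting curves with a unimolecular transition model.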

Plasma [2] = assay: Anticoagulant activity in human plasma assessed as time required for clot formation in presence of compound minus time required for clot formation in absence of compound at 0.33 mM at 37 degC; format: functional
Outline: (§1)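 Pooled citrate plasma from four healthy donors. Thrombin reagent pre-incubated with aptamer at 0.33 mM for 5 min, then mixed with an equal volume of plasma. Clotting time (thrombin time, seconds) read at 37 °C on an automated coagulation analyser. Antithrombin effect taken as the extra clotting time over a water-added reference.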

Plasma [3] = assay: Anticoagulant activity in human plasma assessed as time required for clot formation at 0.33 mM at 37 degC; format: functional; outline: as §1
Prothrombin = Prothrombin (Homo sapiens, UniProt P00734); assay: Binding affinity to thrombin at 37 degC by isothermal titration calorimetry
Outline: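 ITC at 37 °C. One 0.2 µL pre-injection, discarded, then 19 × 2 µL injections. Heat of dilution from aptamer-into-buffer injections subtracted.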

Row | SMILES | Tm [1] [°C] | pKd (Prothrombin) | Time (Plasma [2]) [s] | Time (Plasma [3]) [s]
1 | Cc1cn([C@H]2C[C@H](OP(N)(=O)OC[C@@H]3C[C@@H](OP(N)(=O)OC[C@H]4O[C@@H](n5cnc6c(=O)[nH]c(N)nc65)C[C@@H]4OP(N)(=O)OC[C@H](COP(N)(=O)OC[C@H]4O[C@@H](n5cnc6c(=O)[nH]c(N)nc65)C[C@@H]4OP(N)(=O)OC[C@H]4O[C@@H](n5cc(C)c(=O)[nH]c5=O)C[C@@H]4OP(N)(=O)OC[C@H]4O[C@@H](n5cnc6c(=O)[nH]c(N)nc65)C[C@@H]4OP(N)(=O)OC[C@H]4O[C@@H](n5cnc6c(=O)[nH]c(N)nc65)C[C@@H]4OP(N)(=O)OC[C@H](COP(N)(=O)OC[C@H]4O[C@@H](n5cc(C)c(=O)[nH]c5=O)C[C@@H]4OP(N)(=O)OC[C@H]4O[C@@H](n5cnc6c(=O)[nH]c(N)nc65)C[C@@H]4OP(N)(=O)OC[C@H]4O[C@@H](n5cnc6c(=O)[nH]c(N)nc65)C[C@@H]4O)O[C@H](CO)n4ccc(=O)[nH]c4=O)O[C@H](CO)n4ccc(=O)[nH]c4=O)[C@H](n4cnc5c(=O)[nH]c(N)nc54)O3)[C@@H](COP(N)(=O)OC[C@@H](COP(N)(=O)O[C@H]3C[C@H](n4cnc5c(=O)[nH]c(N)nc54)O[C@@H]3COP(N)(=O)O[C@H]3C[C@H](n4cnc5c(=O)[nH]c(N)nc54)O[C@@H]3COC(=O)CCCC[C@@H]3SC[C@@H]4NC(=O)N[C@@H]43)O[C@H](CO)n3ccc(=O)[nH]c3=O)O2)c(=O)[nH]c1=O (stereo partly drawn) | 51 |  | 0.5 | 19.5
2 | Cc1cn([C@H]2C[C@H](OP(N)(=O)OC[C@@H]3C[C@@H](OP(N)(=O)OC[C@H]4O[C@@H](n5cnc6c(=O)[nH]c(N)nc65)C[C@@H]4OP(N)(=O)OC[C@H]4O[C@@H](n5ccc(=O)[nH]c5=O)[C@H](O)[C@@H]4OP(N)(=O)OC[C@H]4O[C@@H](n5cnc6c(=O)[nH]c(N)nc65)[C@H](O)[C@@H]4OP(N)(=O)OC[C@H]4O[C@@H](n5ccc(=O)[nH]c5=O)[C@H](O)[C@@H]4OP(N)(=O)OC[C@H]4O[C@@H](n5cnc6c(=O)[nH]c(N)nc65)C[C@@H]4OP(N)(=O)OC[C@H]4O[C@@H](n5cnc6c(=O)[nH]c(N)nc65)C[C@@H]4OP(N)(=O)OC[C@H]4O[C@@H](n5ccc(=O)[nH]c5=O)[C@H](O)[C@@H]4OP(N)(=O)OC[C@H]4O[C@@H](n5cc(C)c(=O)[nH]c5=O)C[C@@H]4OP(N)(=O)OC[C@H]4O[C@@H](n5cnc6c(=O)[nH]c(N)nc65)C[C@@H]4OP(N)(=O)OC[C@H]4O[C@@H](n5cnc6c(=O)[nH]c(N)nc65)C[C@@H]4O)[C@H](n4cnc5c(=O)[nH]c(N)nc54)O3)[C@@H](COP(N)(=O)O[C@H]3[C@@H](O)[C@H](n4ccc(=O)[nH]c4=O)O[C@@H]3COP(N)(=O)O[C@H]3C[C@H](n4cnc5c(=O)[nH]c(N)nc54)O[C@@H]3COP(N)(=O)O[C@H]3C[C@H](n4cnc5c(=O)[nH]c(N)nc54)O[C@@H]3COC(=O)CCCC[C@@H]3SC[C@@H]4NC(=O)N[C@@H]43)O2)c(=O)[nH]c1=O (stereo partly drawn) | 29.7 |  | 0 | 19
3 | Cc1cn([C@H]2C[C@H](OP(N)(=O)OC[C@@H]3C[C@@H](OP(N)(=O)OC[C@H]4O[C@@H](n5cnc6c(=O)[nH]c(N)nc65)C[C@@H]4OP(N)(=O)OC[C@H]4O[C@@H](n5ccc(=O)[nH]c5=O)[C@H](O)[C@@H]4OP(N)(=O)OC[C@H]4O[C@@H](n5cnc6c(=O)[nH]c(N)nc65)C[C@@H]4OP(N)(=O)OC[C@H]4O[C@@H](n5cc(C)c(=O)[nH]c5=O)C[C@@H]4OP(N)(=O)OC[C@H]4O[C@@H](n5cnc6c(=O)[nH]c(N)nc65)C[C@@H]4OP(N)(=O)OC[C@H]4O[C@@H](n5cnc6c(=O)[nH]c(N)nc65)C[C@@H]4OP(N)(=O)OC[C@H]4O[C@@H](n5cc(C)c(=O)[nH]c5=O)C[C@@H]4OP(N)(=O)OC[C@H]4O[C@@H](n5cc(C)c(=O)[nH]c5=O)C[C@@H]4OP(N)(=O)OC[C@H]4O[C@@H](n5cnc6c(=O)[nH]c(N)nc65)C[C@@H]4OP(N)(=O)OC[C@H]4O[C@@H](n5cnc6c(=O)[nH]c(N)nc65)C[C@@H]4O)[C@H](n4cnc5c(=O)[nH]c(N)nc54)O3)[C@@H](COP(N)(=O)O[C@H]3C[C@H](n4cc(C)c(=O)[nH]c4=O)O[C@@H]3COP(N)(=O)O[C@H]3C[C@H](n4cnc5c(=O)[nH]c(N)nc54)O[C@@H]3COP(N)(=O)O[C@H]3C[C@H](n4cnc5c(=O)[nH]c(N)nc54)O[C@@H]3CO)O2)c(=O)[nH]c1=O (stereo partly drawn) |  | 7.43 |  | 

Second part, led by results:

Row | Tm [1] [°C] | pKd (Prothrombin) | SMILES | Time (Plasma [2]) [s] | Time (Plasma [3]) [s]
4 | 45.4 | 5.80 | Cc1cn([C@H]2C[C@H](OP(N)(=O)OC[C@@H]3C[C@@H](OP(N)(=O)OC[C@H]4O[C@@H](n5cnc6c(=O)[nH]c(N)nc65)C[C@@H]4OP(N)(=O)OC[C@H]4O[C@@H](n5cc(C)c(=O)[nH]c5=O)C[C@@H]4OP(N)(=O)OC[C@H]4O[C@@H](n5cnc6c(=O)[nH]c(N)nc65)C[C@@H]4OP(N)(=O)OC[C@H]4O[C@@H](n5cc(C)c(=O)[nH]c5=O)C[C@@H]4OP(N)(=O)OC[C@H]4O[C@@H](n5cnc6c(=O)[nH]c(N)nc65)C[C@@H]4OP(N)(=O)OC[C@H]4O[C@@H](n5cnc6c(=O)[nH]c(N)nc65)C[C@@H]4OP(N)(=O)OC[C@H]4O[C@@H](n5cc(C)c(=O)[nH]c5=O)C[C@@H]4OP(N)(=O)OC[C@H]4O[C@@H](n5cc(C)c(=O)[nH]c5=O)C[C@@H]4OP(N)(=O)OC[C@H]4O[C@@H](n5cnc6c(=O)[nH]c(N)nc65)C[C@@H]4OP(N)(=O)OC[C@H]4O[C@@H](n5cnc6c(=O)[nH]c(N)nc65)C[C@@H]4O)[C@H](n4cnc5c(=O)[nH]c(N)nc54)O3)[C@@H](COP(N)(=O)OC[C@@H](COP(N)(=O)O[C@H]3C[C@H](n4cnc5c(=O)[nH]c(N)nc54)O[C@@H]3COP(N)(=O)O[C@H]3C[C@H](n4cnc5c(=O)[nH]c(N)nc54)O[C@@H]3COC(=O)CCCC[C@@H]3SC[C@@H]4NC(=O)N[C@@H]43)O[C@H](CN3CCNCC3)n3ccc(=O)[nH]c3=O)O2)c(=O)[nH]c1=O (stereo partly drawn) | 2.3 | 21.3
5 | 45.2 | 7.28 | Cc1cn([C@H]2C[C@H](OP(N)(=O)OC[C@H]3O[C@@H](n4cnc5c(=O)[nH]c(N)nc54)C[C@@H]3OP(N)(=O)OC[C@H]3O[C@@H](n4cnc5c(=O)[nH]c(N)nc54)C[C@@H]3O)[C@@H](COP(N)(=O)O[C@H]3C[C@H](n4cc(C)c(=O)[nH]c4=O)O[C@@H]3COP(N)(=O)O[C@H]3C[C@H](n4cnc5c(=O)[nH]c(N)nc54)O[C@@H]3COP(N)(=O)O[C@H]3C[C@H](n4cnc5c(=O)[nH]c(N)nc54)O[C@@H]3COP(N)(=O)O[C@H]3C[C@H](n4cc(C)c(=O)[nH]c4=O)O[C@@H]3COP(N)(=O)O[C@H]3C[C@H](n4cnc5c(=O)[nH]c(N)nc54)O[C@@H]3COP(N)(=O)OC[C@@H](COP(N)(=O)O[C@H]3C[C@H](n4cnc5c(=O)[nH]c(N)nc54)O[C@@H]3COP(N)(=O)O[C@@H]3C[C@@H](COP(N)(=O)O[C@H]4C[C@H](n5cc(C)c(=O)[nH]c5=O)O[C@@H]4COP(N)(=O)O[C@H]4C[C@H](n5c(C)cc(=O)[nH]c5=O)O[C@@H]4COP(N)(=O)O[C@H]4C[C@H](n5cnc6c(=O)[nH]c(N)nc65)O[C@@H]4COP(N)(=O)O[C@H]4C[C@H](n5cnc6c(=O)[nH]c(N)nc65)O[C@@H]4COC(=O)CCCC[C@@H]4SC[C@@H]5NC(=O)N[C@@H]54)O[C@H]3n3cnc4c(=O)[nH]c(N)nc43)O[C@H](CN3CCNCC3)n3ccc(=O)[nH]c3=O)O2)c(=O)[nH]c1=O (stereo partly drawn) | 12.2 | 31.2
6 | 47.4 |  | Cc1cn([C@H]2C[C@H](OP(N)(=O)OC[C@@H]3C[C@@H](OP(N)(=O)OC[C@H]4O[C@@H](n5cnc6c(=O)[nH]c(N)nc65)C[C@@H]4OP(N)(=O)OC[C@H]4O[C@@H](n5cc(C)c(=O)[nH]c5=O)C[C@@H]4OP(N)(=O)OC[C@H]4O[C@@H](n5cnc6c(=O)[nH]c(N)nc65)C[C@@H]4OP(N)(=O)OC[C@H]4O[C@@H](n5cc(C)c(=O)[nH]c5=O)C[C@@H]4OP(N)(=O)OC[C@H]4O[C@@H](n5cnc6c(=O)[nH]c(N)nc65)C[C@@H]4OP(N)(=O)OC[C@H]4O[C@@H](n5cnc6c(=O)[nH]c(N)nc65)C[C@@H]4OP(N)(=O)OC[C@H](COP(N)(=O)OC[C@H]4O[C@@H](n5cc(C)c(=O)[nH]c5=O)C[C@@H]4OP(N)(=O)OC[C@H]4O[C@@H](n5cnc6c(=O)[nH]c(N)nc65)C[C@@H]4OP(N)(=O)OC[C@H]4O[C@@H](n5cnc6c(=O)[nH]c(N)nc65)C[C@@H]4O)O[C@H](CO)n4ccc(=O)[nH]c4=O)[C@H](n4cnc5c(=O)[nH]c(N)nc54)O3)[C@@H](COP(N)(=O)OC[C@@H](COP(N)(=O)O[C@H]3C[C@H](n4cnc5c(=O)[nH]c(N)nc54)O[C@@H]3COP(N)(=O)O[C@H]3C[C@H](n4cnc5c(=O)[nH]c(N)nc54)O[C@@H]3COC(=O)CCCC[C@@H]3SC[C@@H]4NC(=O)N[C@@H]43)O[C@H](CO)n3ccc(=O)[nH]c3=O)O2)c(=O)[nH]c1=O (stereo partly drawn) | 0.4 | 19.4
